Laboratory results: publication PMC5955861 (Oncogene, 2018)
Read-outs that look alike come from different tables or passages of the source.

Key:
SKM-1 = assay: alamarBlue cell proliferation assay; assay type: cell-based; conditions: Homo sapiens
In short: (§1)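 Leukemia, lymphoma and myeloma lines (from ATCC or DSMZ, grown per supplier instructions, STR-authenticated; GFP-labelled sublines where stated) were incubated with test compound in 96-well flat-bottom plates. Viability was read by alamarBlue conversion, and EC50 was taken from the concentration-response.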

OCI-Ly19 = assay: alamarBlue cell proliferation assay; assay type: cell-based; conditions: Homo sapiens
In short: as §1

NCI-H929 = assay: alamarBlue cell proliferation assay; assay type: cell-based; conditions: Homo sapiens
In short: as §1

U-2932 = assay: alamarBlue cell proliferation assay; assay type: cell-based; conditions: Homo sapiens, U2932
In short: (§2)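 Cell lines from ATCC or DSMZ were cultured per supplier's instructions and STR-authenticated. MV-4-11B is a clone of MV-4-11 carrying heterozygous TP53 c.742C>T (p.R248W). Cells were exposed to test compound in 96-well format, and viability was read after incubation with alamarBlue.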

HuT78 = assay: alamarBlue cell proliferation assay; assay type: cell-based; conditions: Homo sapiens
In short: as §1

RPMI 8226 = assay: alamarBlue cell proliferation assay; assay type: cell-based; conditions: Homo sapiens
In short: as §1

Kasumi-3 = assay: alamarBlue cell proliferation assay; assay type: cell-based
In short: as §1

RI-1 = assay: alamarBlue cell proliferation assay; assay type: cell-based
In short: as §1

MV-4-11B cells [1] = assay: IncuCyte live-cell proliferation and caspase-3/7 apoptosis assay; assay type: cell-based
TMD8 = assay: alamarBlue cell proliferation assay; assay type: cell-based; conditions: Homo sapiens
In short: as §2

OCI-Ly7 = assay: alamarBlue cell proliferation assay; assay type: cell-based; conditions: Homo sapiens
In short: as §1

U266 B1 = assay: alamarBlue cell proliferation assay; assay type: cell-based; conditions: Homo sapiens, U-266
In short: as §2

CCRF-CEM = assay: alamarBlue cell proliferation assay; assay type: cell-based; conditions: Homo sapiens
In short: as §1

[2] = test system: MM primary patient samples; assay: proliferation of ex vivo-treated primary patient samples; assay type: cell-based; conditions: Homo sapiens
RL = assay: alamarBlue cell proliferation assay; assay type: cell-based; conditions: Homo sapiens
In short: as §1

AMO-1 = assay: alamarBlue cell proliferation assay; assay type: cell-based; conditions: Homo sapiens, AMO1
In short: as §1

MHH-PREB-1 = assay: alamarBlue cell proliferation assay; assay type: cell-based; conditions: Homo sapiens
In short: as §1

MV-4-11B AML cells = assay: disseminated AML xenograft efficacy study; assay type: in vivo, CIEA-NOG mice; conditions: MV-4-11B i.v. engrafted
THP-1 GFP = assay: alamarBlue cell proliferation assay; assay type: cell-based; conditions: Homo sapiens
In short: as §2

MOLM-13 GFP = assay: alamarBlue cell proliferation assay; assay type: cell-based; conditions: Homo sapiens
In short: as §1

HBL-1 = assay: alamarBlue cell proliferation assay; assay type: cell-based; conditions: HBL1
In short: as §1

OPM-2 GFP = assay: alamarBlue cell proliferation assay; assay type: cell-based; conditions: Homo sapiens
In short: as §1

MUTZ-3 = assay: alamarBlue cell proliferation assay; assay type: cell-based
In short: as §1

MOLT-4 = assay: alamarBlue cell proliferation assay; assay type: cell-based; conditions: Homo sapiens
In short: as §1

HL-60 = assay: alamarBlue cell proliferation assay; assay type: cell-based; conditions: Homo sapiens
In short: as §1

OCI-Ly18 = assay: alamarBlue cell proliferation assay; assay type: cell-based; conditions: Homo sapiens
In short: as §1

Kasumi-1 = assay: alamarBlue cell proliferation assay; assay type: cell-based; conditions: Homo sapiens
In short: as §1

SR-786 = assay: alamarBlue cell proliferation assay; assay type: cell-based
In short: as §1

DB = assay: alamarBlue cell proliferation assay; assay type: cell-based; conditions: Homo sapiens
In short: as §1

[3] = test system: p-Ser2 POL-II in MV-4-11B cells; assay: p-Ser2 POL-II custom MSD assay; assay type: cell-based; conditions: 35 nM BI 894999, 2 h
In short: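 MV-4-11B cells were treated for 2 h with single agents or their combination. Phospho-Ser2 RNA Pol II was quantified with a custom Meso Scale Discovery multi-array assay.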

MV-4-11B GFP = assay: alamarBlue cell proliferation assay; assay type: cell-based
In short: as §1

THP-1 = assay: alamarBlue cell proliferation assay; assay type: cell-based; conditions: Homo sapiens
In short: as §2

KG-1 = assay: alamarBlue cell proliferation assay; assay type: cell-based; conditions: Homo sapiens
In short: as §1

K562 = assay: alamarBlue cell proliferation assay; assay type: cell-based; conditions: Homo sapiens
In short: as §1

MV-4-11B cells [4] = assay: FACS cell cycle profile; assay type: cell-based; conditions: 72 h, 30 nM and 100 nM
hematological cell lines = assay: alamarBlue cell proliferation assay, panel of hematological cell lines; assay type: cell-based
In short: as §2

THP-1 AML cells = assay: disseminated AML xenograft efficacy study; assay type: in vivo, CIEA-NOG mice; conditions: BI 894999 daily, 4 mg/kg p.o.
Toledo = assay: alamarBlue cell proliferation assay; assay type: cell-based; conditions: Homo sapiens
In short: as §2

MOLP-8 = assay: alamarBlue cell proliferation assay; assay type: cell-based; conditions: Homo sapiens
In short: as §1

MOLT-3 = assay: alamarBlue cell proliferation assay; assay type: cell-based; conditions: Homo sapiens
In short: as §1

L-363 = assay: alamarBlue cell proliferation assay; assay type: cell-based; conditions: Homo sapiens
In short: as §1

MOLP-8 GFP = assay: alamarBlue cell proliferation assay; assay type: cell-based; conditions: Homo sapiens
In short: as §1

SU-DHL4 = assay: alamarBlue cell proliferation assay; assay type: cell-based; conditions: Homo sapiens, SU-DHL-4
In short: as §1

Structure (SMILES): CNc1nc(-c2nc3ccc(N4CCN(C)CC4)cc3n2Cc2ccccc2)cn2c(C)nnc12 [BI 894999]
- EC50 (SKM-1): 10.2 ± 1.5 nM
- EC50 (OCI-Ly19): 13.2 ± 4.3 nM
- EC50 (NCI-H929): 3.6 ± 2 nM
- EC50 (U-2932): 4.3 ± 2.1 nM
- EC50 (HuT78): 7.1 ± 3.7 nM
- EC50 (RPMI 8226): 25 ± 9 nM
- EC50 (Kasumi-3): 3.4 ± 1.5 nM
- EC50 (RI-1): 6.2 ± 1.9 nM
- effect on proliferation (IncuCyte) (MV-4-11B cells [1]; 10 nM): Significant inhibition of proliferation
- time of peak of apoptosis (Caspase-3/7) after start of treatment (MV-4-11B cells [1]; dose-range 0.05 to 100 nM): around 40 h
- EC50 (TMD8): 9.7 ± 3.7 nM
- EC50 (OCI-Ly7): 14.2 ± 6.4 nM
- EC50 (U266 B1): 14.3 ± 7.4 nM
- EC50 (CCRF-CEM): 175 ± 58 nM
- EC50 ([2]; read-out: BI 894999 EC50, MM Patient 1): 52 nM
- EC50 ([2]; read-out: BI 894999 EC50, MM Patient 2): 15 nM
- EC50 ([2]; read-out: BI 894999 EC50, MM Patient 3): 7 nM
- EC50 ([2]; read-out: BI 894999 EC50, MM Patient 4): > 2000 nM
- EC50 ([2]; read-out: BI 894999 EC50, MM Patient 5): 500 nM
- EC50 ([2]; read-out: BI 894999 EC50, MM Patient 6): 421 nM
- EC50 ([2]; read-out: BI 894999 EC50, MM Patient 7): 54 nM
- EC50 ([2]; read-out: BI 894999 EC50, MM Patient 8): 3 nM
- EC50 ([2]; read-out: BI 894999 EC50, MM Patient 9): 21 nM
- EC50 ([2]; read-out: BI 894999 EC50, MM Patient 10): 1 nM
- EC50 ([2]; read-out: BI 894999 EC50, MM Patient 11): 57 nM
- EC50 ([2]; read-out: BI 894999 EC50, MM Patient 12): 1360 nM
- EC50 ([2]; read-out: BI 894999 EC50, MM Patient 13): 2 nM
- EC50 ([2]; read-out: BI 894999 EC50, MM Patient 14): 275 nM
- EC50 ([2]; read-out: BI 894999 EC50, MM Patient 15): 352 nM
- EC50 (RL): 18.2 ± 10 nM
- EC50 (AMO-1): 28 ± 15 nM
- EC50 (MHH-PREB-1): 24.4 ± 1.2 nM
- survival prolongation (MV-4-11B AML cells; daily oral 2 mg/kg): 29.5 days
- tumor growth inhibition (TGI) (MV-4-11B AML cells; daily oral 2 mg/kg): 96%
- survival prolongation (MV-4-11B AML cells; daily oral 4 mg/kg): 52 days
- tumor growth inhibition (TGI) (MV-4-11B AML cells; daily oral 4 mg/kg): 99%
- EC50 (THP-1 GFP): 4.1 ± 2 nM
- EC50 (MOLM-13 GFP): 14.3 nM
- EC50 (HBL-1): 7.1 ± 5.2 nM
- EC50 (OPM-2 GFP): 12 nM
- EC50 (MUTZ-3): 12.8 ± 11.2 nM
- EC50 (MOLT-4): 40.7 ± 28.7 nM
- EC50 (HL-60): 2.7 ± 0.1 nM
- EC50 (OCI-Ly18): 5.6 ± 0.9 nM
- EC50 (Kasumi-1): 2.8 ± 0.4 nM
- EC50 (SR-786): 77.3 ± 17.3 nM
- EC50 (DB): 11.6 ± 7.6 nM
- p-Ser2 POL-II levels [3]: ~ 86 % of control
- EC50 (MV-4-11B GFP): 2.9 ± 0.9 nM
- EC50 (THP-1): 6.3 ± 2.9 nM
- EC50 (KG-1): 6.2 ± 2.2 nM
- EC50 (K562): > 10000 nM
- cell cycle effect (MV-4-11B cells [4]): G1 arrest
- EC50 (hematological cell lines): < 10 nM
- EC50 (hematological cell lines; Homo sapiens, K562): < 100 nM
- increased potency compared to OTX-015 (hematological cell lines; on cell lines): 10–20 fold
- survival prolongation (THP-1 AML cells): 22 days
- EC50 (Toledo): 6 ± 1.1 nM
- EC50 (MOLP-8): 5.3 ± 2.8 nM
- EC50 (MOLT-3): 14.4 ± 6.5 nM
- EC50 (L-363): 13.7 ± 6.2 nM
- EC50 (MOLP-8 GFP): 21.5 ± 10.8 nM
- EC50 (SU-DHL4): 13.3 ± 4.5 nM
